In publication PMC10692362 (Acta Pharmaceutica Sinica. B, 2023):
Residue numbers refer to the chain shown, from its start. Where “and” joins values, the source holds several entries; their conditions need not be identical. Equal entries are not always repeated.

Key:
[1] = target: T1, ERα C530S mutant (Homo sapiens, UniProt P03372, C530S); assay: Transcriptional activity; type: cell-based
T1 sequence (P03372 1-595 C530S): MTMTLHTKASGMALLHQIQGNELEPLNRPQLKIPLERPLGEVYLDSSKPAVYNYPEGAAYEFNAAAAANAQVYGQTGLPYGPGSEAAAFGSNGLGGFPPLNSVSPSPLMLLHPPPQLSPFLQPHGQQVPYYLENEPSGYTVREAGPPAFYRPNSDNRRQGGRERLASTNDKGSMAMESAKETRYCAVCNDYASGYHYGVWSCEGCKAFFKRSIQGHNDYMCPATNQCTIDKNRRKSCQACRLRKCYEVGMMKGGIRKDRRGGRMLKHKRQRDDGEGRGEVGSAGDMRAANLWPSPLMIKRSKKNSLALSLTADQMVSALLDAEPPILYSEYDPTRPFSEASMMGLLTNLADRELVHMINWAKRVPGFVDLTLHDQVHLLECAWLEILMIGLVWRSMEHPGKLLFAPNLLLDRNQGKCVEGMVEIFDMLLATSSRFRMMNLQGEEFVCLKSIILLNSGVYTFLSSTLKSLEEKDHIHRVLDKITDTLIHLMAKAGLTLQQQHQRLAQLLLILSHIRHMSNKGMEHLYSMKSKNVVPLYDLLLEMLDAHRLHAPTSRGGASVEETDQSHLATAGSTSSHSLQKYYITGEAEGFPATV

[2] = target: T2, ERα (Homo sapiens, UniProt P03372); assay: Immunoblot analysis of ERα degradation in MCF-7 cells; type: cell-based
T2 sequence (P03372 1-595): T1 sequence (P03372 1-595 C530S) with S530C

[3] = target: T2, ERα; assay: Immunoblot analysis of ERα degradation in T-47D cells; type: cell-based; conditions: 5 μmol/L over 12 h
[4] = test system: LCC-2 cells; assay: Cell viability assay on tamoxifen-resistant LCC-2 cells; type: cell-based; conditions: Homo sapiens, LCC2, read-out: LCC-2 IC50
[5] = target: T3, human ERα LBD (Homo sapiens, UniProt P03372); assay: Competitive fluorescence polarization binding assay, ERα
T3 sequence (P03372 311-547 limits assumed): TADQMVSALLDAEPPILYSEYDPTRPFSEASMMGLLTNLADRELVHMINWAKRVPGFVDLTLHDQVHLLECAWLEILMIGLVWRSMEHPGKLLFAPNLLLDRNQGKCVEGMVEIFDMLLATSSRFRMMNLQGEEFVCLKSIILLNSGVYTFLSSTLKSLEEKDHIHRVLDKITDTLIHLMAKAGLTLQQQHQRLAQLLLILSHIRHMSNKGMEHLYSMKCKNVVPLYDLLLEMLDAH

[6] = target: T4, ERα D538G (Homo sapiens, UniProt P03372, D538G); assay: Immunoblot analysis of ERα degradation in T-47D^D538G cells; type: cell-based; conditions: 5 μmol/L over 12 h
T4 sequence (P03372 1-595 D538G): T1 sequence (P03372 1-595 C530S) with S530C, D538G

[7] = target: T2, ERα; assay: cell-based; type: cell-based
[8] = target: T1, ERα C530S mutant; assay: Immunoblot analysis of ERα C530S mutant protein in HEK-293T cells; type: cell-based; conditions: HEK-293T^C530S cells, compared with wild type
Method in brief: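 HEK-293T cells transfected with a plasmid carrying the single C530→S530 ERα point mutation, then treated with test compound. Cells lysed in RIPA buffer; proteins separated by SDS-PAGE and transferred to PVDF. Membranes blocked with 5% skim milk, probed overnight with rabbit anti-ERα and mouse anti-β-actin (loading control), then goat anti-rabbit secondary for 1 h. Developed by ECL.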

[9] = test system: MCF-7 tumor xenograft; assay: MCF-7 tumor xenograft model in BALB/c nude mice; type: in vivo
Method in brief: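 Female BALB/c nude mice (15–18 g, 5 weeks old) received 1 × 10⁷ MCF-7 cells in 100 μL PBS into the right axillary mammary fat pad. Tumour volume (W² × L × 0.5) and body weight were measured every 2 days. Mice were sacrificed on Day 33. Tumours were assessed by IHC (Ki-67, ERα) and ERα Western blot.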

SMILES: CC(C)=CC(=O)Nc1ccc(C2=C(c3ccc(O)cc3)C3OC2CC3S(=O)(=O)N(CC(F)(F)F)c2ccc(O)cc2)cc1 (stereo not drawn) [Compound 29c, N-(4-(3-(4-Hydroxyphenyl)-5-(N-(4-hydroxyphenyl)-N-(2,2,2-trifluoroethyl)sulfamoyl)-7-oxabicyclo[2.2.1]hept-2-en-2-yl)phenyl)-3-methylbut-2-enamide]
- IC50 [1]: 290 nM
- Agonist mode ERα C530S Eff (%E2) ([1]; ERα C530S mutant, HEK-293T): 2 ± 1 %E2
- Antagonist mode ERα C530S Eff (%E2) ([1]; ERα C530S mutant, HEK-293T): 33 ± 2 %E2
- Effect of C530S mutation on antagonistic activity ([1]; HEK-293T^C530S cells, compared with wild type): decreased
- ERα degradation time course, MCF-7 ([2]; 5 μmol/L over 24 h): completely degraded
- ERα degradation (immunoblot) at 1 μmol/L ([2]; MCF-7 cells, 1 μmol/L): efficient ability to degrade ERα
- ERα degradation (immunoblot) ([2]; MCF-7 cells, 1 or 5 μmol/L): effective in inducing ERα degradation
- ERα degradation time course, T-47D [3]: completely degraded
- IC50 [4]: 2100 ± 370 nM
- Ki [5]: 0.09 nM
- RBA ERα ([5]; IC50 estradiol/IC50 compound × 100, estradiol = 100%): 30.44% and 30.44 ± 1.13%
- α/β ratio ([5]; ratio of RBA ERα to RBA ERβ): 49.90
- ERα degradation time course, T-47D^D538G [6]: completely degraded
- IC50 [7]: 23 nM
- Agonist mode ERα Eff (%E2) ([7]; control as 0%, 10 nmol/L E2 as 100%): 5 ± 1 %E2
- Antagonist mode ERα Eff (%E2) ([7]; with 10 nmol/L 17β-estradiol): 76 ± 1 %E2
- ERα C530S degradation ability [8]: decreased
- ERα level in xenograft tumors (IHC, Western blot) ([9]; 4 mg/kg ip): significantly degrade ERα
- TGI (tumor growth inhibition) ([9]; 4 mg/kg ip every other day, Day 32): 92%
- Tumor weight, 29c compared with Ful ([9]; both at 2 mg/kg): no statistically significant difference in tumor weight
- H&E analysis of main visceral organs ([9]; heart, liver, spleen, kidney, ip administration): did not show significant changes in the main visceral organs
- Body weight of mice ([9]; ip 2 or 4 mg/kg every other day): did not apparently reduce mice body weight
- Tumor cell proliferation (Ki-67 IHC) ([9]; ip administration): significantly reduced tumor cell proliferation
- Tumor growth inhibition activity ([9]; ip dose of 2 or 4 mg/kg): significant tumor growth inhibition
